# Screening results (PubChem BioAssay)
# Compounds with a hit are over-represented: about 2.1% of the library has one in this group of screens.
# Runt-CBFb FRET: inhibitors of human RUNX1 Runt domain binding to CBFb; inhibition, % at 20 µM; actives 0.46% (n = 220,000); Q01196+Q13951; AID 1496; Cerulean-Runt/Venus-CBFb FRET ratio 530/480, 1 h;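 active means inhibition over about 50% at 20 µM in the single-dose screen, limit read from the data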;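 further: 0% = DMSO wells and 100% = excess unlabeled CBFb competitor control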
#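 System: Cerulean-labeled Runt domain protein | Quantity: 100 nM of each labeled protein | Schedule: 1 h compound exposure, room temperature | Detection: Fluorescence energy transfer, 422 nm excitation, 530/480 nm emission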
# p-CIP stab down: lowers stability of the mouse p/CIP coactivator protein; Q05BA5; F442A p/CIP-EGFP cells, EGFP fluorescence, 16 h; decrease of EGFP signal, % at 10 µM; actives 0.01% (n = 290,000); AID 1984;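 active means EGFP signal decrease of at least 30% at 10 µM or well 3 SD below plate mean, unless failing retest; inactive means the rest, including hits failing retest or dose response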
# Hck Nef HTS: blocks Nef-activated human Hck kinase; P08631; Recombinant Hck-YEEI plus Nef, Z-Lyte FRET kinase assay; inhibition, % at 20 µM; actives 0.68% (n = 220,000); AID 463187;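 active means Hck-Nef kinase inhibition above about 50%, limit read from the data; inactive means inhibition below that limit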;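 further: 0% = DMSO with Hck plus Nef and 100% = Hck alone without Nef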
# Runt-SMMHC FRET: blocks binding of human RUNX1 Runt domain to CBFb-SMMHC; actives 0.74% (n = 220,000); inhibition, % at 20 µM; Cerulean-Runt/Venus-CBFb-SMMHC FRET ratio 530/480, 1 h; AID 1434; Q01196+Q13951;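 active means mean inhibition across duplicate retests at 20 µM reaching about 50%, limit read from the data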;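 further: 0% = DMSO wells and 100% = wells with excess untagged CBFb-SMMHC; inhibitors lower the FRET ratio by blocking Runt binding to CBFb-SMMHC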
# RanGTP-Impb inh: inhibitors of RanGTP-importin-beta interaction, primary screen, biochemical, FRET, CFP-Ran, YFP-importin-beta, homogeneous; cell-free CFP-Ran/YFP-importin-beta FRET ratio; inhibition, % (concentration not given with the values); actives 1.1% (n = 300,000);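 active means more than half of the replicate wells show a fall in the fluorescence ratio signal beyond about 16%, limit read from the data, passing the limit was not always enough; inconclusive means exactly half of the replicate wells pass the set limit; inactive means fewer than half of replicates pass the limit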;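 further: 0% = DMSO wells and 100% = Ran loaded with GDP instead of GTP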
# Pemphigus Ab inh: human desmoglein-3 autoantibody binding inhibition. DSG3-coupled beads, scFv-anti-DSG3-GFP binding, flow cytometry; hits give low values. binding (percent of control), % at 10 µM. actives 0.48% (n = 310,000). AID 588358;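 active means binding more than 3 SD below its plate's average and above zero; inconclusive means below that plate limit but binding exactly zero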;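 further: hits lower antibody fragment binding to DSG3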
# Target sequence (P32926 whole entry, looked up, the tested form may be a part): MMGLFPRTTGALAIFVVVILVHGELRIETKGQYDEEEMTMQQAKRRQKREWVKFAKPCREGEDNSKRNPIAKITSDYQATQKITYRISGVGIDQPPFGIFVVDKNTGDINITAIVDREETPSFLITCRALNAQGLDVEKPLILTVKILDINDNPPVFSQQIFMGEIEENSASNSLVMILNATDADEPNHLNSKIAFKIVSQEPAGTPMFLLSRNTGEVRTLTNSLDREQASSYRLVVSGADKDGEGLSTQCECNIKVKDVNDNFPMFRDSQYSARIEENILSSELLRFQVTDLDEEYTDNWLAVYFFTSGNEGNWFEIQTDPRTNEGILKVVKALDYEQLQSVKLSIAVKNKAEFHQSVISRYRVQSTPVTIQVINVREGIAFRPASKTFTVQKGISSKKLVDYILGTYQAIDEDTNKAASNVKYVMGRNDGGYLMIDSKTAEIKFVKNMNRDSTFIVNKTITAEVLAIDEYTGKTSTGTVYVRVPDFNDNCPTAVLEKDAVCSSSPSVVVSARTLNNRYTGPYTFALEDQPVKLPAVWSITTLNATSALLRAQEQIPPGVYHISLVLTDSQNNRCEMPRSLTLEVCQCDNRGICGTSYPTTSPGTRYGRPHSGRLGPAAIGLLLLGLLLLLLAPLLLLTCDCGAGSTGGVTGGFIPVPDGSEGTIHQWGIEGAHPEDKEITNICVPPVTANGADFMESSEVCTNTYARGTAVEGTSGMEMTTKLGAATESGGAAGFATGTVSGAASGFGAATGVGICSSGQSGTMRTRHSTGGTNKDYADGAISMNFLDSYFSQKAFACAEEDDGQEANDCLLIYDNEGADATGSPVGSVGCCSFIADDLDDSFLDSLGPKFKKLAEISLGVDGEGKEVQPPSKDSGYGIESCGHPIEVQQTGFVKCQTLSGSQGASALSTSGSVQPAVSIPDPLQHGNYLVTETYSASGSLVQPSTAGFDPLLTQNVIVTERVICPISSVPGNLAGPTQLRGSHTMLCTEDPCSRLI
# Hck-Nef confirm: confirmation of Hck-Nef kinase inhibitors | shares compounds with Hck Nef HTS | Recombinant Hck-YEEI:Nef, Z-Lyte FRET kinase assay | calls only at 10 µM | actives 28% (n = 1,300);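 active means average inhibition of at least 50%, with Z-scores no higher than 3 in both the phospho-tyrosine peptide and fluorescence counterscreens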
# The depositor's hits bear a star; i = inactive; ? = inconclusive; . = not tested or not shown; + = active, no number.
SMILES,Runt-CBFb FRET,p-CIP stab down,Hck Nef HTS,Runt-SMMHC FRET,RanGTP-Impb inh,Pemphigus Ab inh,Hck-Nef confirm
Cc1cc(/C=C2\Cc3ccccc3C2=O)c(C)n1-c1ccccc1,17,2,-1,16,23*,116,.
Nc1cccc2c1C(=O)N(C(=O)c1ccco1)C2=O,-45,-8,-86,84*,26*,98,.
CC1CCCN(Cc2c(O)ccc3c2O/C(=C\c2ccco2)C3=O)C1 (configuration not stated),5,8,-20,-60,-50,95,.
O=C(Nc1ccccn1)C1CCN(C(=O)Nc2ccccc2)CC1,.,.,.,.,2,97,.
CC1=C(C#N)C(=O)NC(=O)/C1=C/c1ccc(-c2ccc(S(N)(=O)=O)cc2)o1,22,-18,52*,14,-3,97,i
Fc1cccc(Cl)c1CSc1nnc(CN2CCOCC2)n1-c1ccccc1,0,-11,96*,0,-1,108,i
N#Cc1c(-c2ccncc2)c2c([nH]c1=O)-c1ccccc1OC2,11,-4,70*,.,56*,.,i
c1ccc(Nc2ccnc(Nc3ccccc3)n2)cc1,-1,-18,101*,0,1,102,+
COC(=O)c1sc(N)c(C(=O)OC)c1COC(=O)[C@@H](NS(=O)(=O)c1cccc(Cl)c1)C(C)C,-1,-6,79*,-3,-2,.,+
CC(C(=O)O)N(c1ccccc1Cl)S(C)(=O)=O (configuration not stated),.,.,.,.,.,101,.
Nc1c(C(=O)NCCN2CCOCC2)c2nc3ccccc3nc2n1-c1ccccc1,47,4,37,98*,81*,103,.
COc1ccccc1CNC(=O)c1c(N)n(CCCN2CCOCC2)c2nc3ccccc3nc12,3,-14,52*,38,126*,99,i
COC(=O)Cc1[nH]n(-c2nc3ccccc3s2)c(=O)c1C(C)=Nc1ccc(Cl)cc1,2,-7,64*,-11,2,99,i
COc1ccc(Nc2n[nH]c(N)c2C(N)=O)cc1,0,10,65*,2,0,100,i
CC(=S)/C=C1\Sc2ccccc2N1C,48,-6,1,37,-1,119,.
Cn1c(=O)[nH]c(=O)c2c1nc(N/N=C/C(Br)=C/c1ccccc1)n2CCO,5,-2,60*,-17,?,106,+
Cc1cc(C)c2c(=O)n(CC(=O)Nc3ccc(Br)c(C)c3)sc2n1,13,4,-140,56,-3,89,.
COc1ccc2nc3n(c(=O)c2c1)-c1ccc(Cl)cc1C(=O)NC3Cc1ccc(O)cc1 (configuration not stated),.,.,.,.,.,104,.
CCCc1cc(=O)oc2cc(OCC(=O)NCc3ccccn3)ccc12,.,-1,.,.,-5,109,.
CC(CN1C(C)CCCC1C)OC(=O)c1ccc(F)cc1 (configuration not stated),.,1,.,.,-1,103,.
Cc1cc(=O)[nH]c(-c2cccnc2)n1,-1,13,21,-5,22*,100,.
CC(=O)Nc1sc(N/N=C/c2ccc(C)cc2)nc1-c1ccc(C)cc1,4,-2,60*,-4,-2,.,i
COCCN(C(=O)CSc1cc(C)c2ccccc2n1)c1c(N)n(CC(C)C)c(=O)[nH]c1=O,.,.,.,.,.,110,.
CN1CCN(Cc2c(O)c(Cl)cc3c(-c4ccccc4)cc(=O)oc23)CC1,-2,-3,6,39,0,104,.
Cc1ccc(Cl)cc1N1CCN(C(=O)c2ccc3c(c2)CCN3S(C)(=O)=O)CC1,.,-9,.,.,3,100,.
SMILES,Runt-CBFb FRET,p-CIP stab down,Hck Nef HTS,Runt-SMMHC FRET,RanGTP-Impb inh,Pemphigus Ab inh,Hck-Nef confirm
COc1ccc(/C(O)=C2/C(=O)C(=O)N(CCN3CCOCC3)C2c2ccccn2)cc1 (configuration not stated),6,-9,-1,8,.,106,.
O=C(Nc1nnc(S(=O)(=O)N2CCCCCC2)s1)c1ccccc1F,.,-3,.,.,2,87,.
Cc1onc(-c2ccccc2Cl)c1C(=O)OCn1nnc2ccccc2c1=O,0,0,0,-8,-4,108,.
O=c1oc2ccccc2cc1-c1nc(-c2cccs2)cs1,-24,4,1,-129,-85,88,.
Cc1ccc(-n2c(-c3cccs3)nc3nc4ccccc4nc32)cc1,0,-10,5,-86,1,.,.
C=CCOc1ccc(C2C(C#N)=C(N)N(Nc3ccccc3)C3=C2C(=O)CC(C)(C)C3)cc1OC (configuration not stated),37,3,8,94*,7,96,.
Nc1nonc1-c1nc2ccccc2n1CC(=O)N/N=C/c1ccc(-c2cccc(C(=O)O)c2)o1,37,-10,91*,34,0,104,+
COC(=O)c1ccsc1NC(=O)CCS(=O)(=O)c1ccccc1,.,-17,.,.,6,111,.
Clc1ccc2c(NCc3cccs3)ncnc2c1,.,-27,.,.,2,94,.
Clc1ccc(CCNc2ncnc3nc[nH]c23)cc1,2,-5,29,1,.,98,.
Cc1ccc(CN2C(=O)N/C(=C\c3ccc(-c4ccc(C(=O)O)cc4C)o3)C2=O)cc1,110*,-2,60*,84*,.,93,i
Cc1ccc(OCC(=O)Nc2ccc(-c3nc4ncccc4o3)cc2)c(C)c1,0,-8,106*,-3,0,98,i
Cc1cc(OCC(=O)OCC(=O)N2CC(C)CC(C)C2)ccc1Cl (configuration not stated),.,.,.,.,.,98,.
O=C(O)CCn1cc(/C=C2\NC(=S)N(c3ccccc3)C2=O)c(-c2ccc(Br)cc2)n1,4,2,16,18,1,95,.
COc1ccc2nc(Nc3nc(C)c(C(C)=O)s3)sc2c1,11,-12,-9,42,18*,106,.
COc1ccccc1CNC(=O)C(=O)NCC1CCCN1S(=O)(=O)c1cccs1 (configuration not stated),.,.,.,.,6,92,.
CC1CCN(C(=O)CSc2nnc(-c3cc4ccccc4cc3O)n2Cc2ccco2)CC1,26,-2,5,24,39*,94,.
Cc1nc2ccc3nc(NC(=O)c4ccc5c(c4)OCCO5)sc3c2s1,-1,-1,87*,-8,3,81,+
COCc1cc(C)nc(OCC(=O)N/N=C/c2ccc(-c3cc([N+](=O)[O-])ccc3Cl)o2)c1C#N,.,-3,93*,-9,1,93,i
Cc1nc(N2CCC(C)CC2)c2c(C)c(C(=O)Nc3cccc(C(F)(F)F)c3)sc2n1,-6,7,22,-4,-4,104,.
COCCn1c(C)cc(C(=O)CSc2nc(C)cc(C)c2C#N)c1C,10,-10,3,58*,8,96,.
